Activity calls are given as the source filed them. No cut-off for these calls is given here.

The results in this text go back to ChEMBL document CHEMBL4819129, “Design, synthesis and lipid-lowering activities of penipyridone derivatives” (Bioorg Med Chem, 2021).

In series [1] the test system is HepG2. In words: Hypolipidemic activity in human HepG2 cells assessed as inhibition of oleic acid-induced lipid accumulation at 10 uM. The series is classed as functional, cell-based. In a few lines:
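Oleic acid-induced lipid accumulation in HepG2; cells given 100 μM oleic acid with or without compound at 10 μM in DMSO; DMSO-only and OA-only controls, Simvastatin 10 μM positive control. Lipid quantified by oil red O staining. Mean ± SD, n = 4–6, at least three independent experiments.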

The subject of series [2] is HepG2. In words: Cytotoxicity against human HepG2 cells assessed as reduction in cell viability at 100 uM by MTT assay. It counts as cell-based. Conditions: hepg2, 100 µM. In outline: (§1)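 MTT viability in HepG2 seeded at 1.2 × 10⁴ cells/well, grown 24 h, then given serial dilutions from DMSO stocks (0.22 μm-filtered) in DMEM + 10% FBS, DMSO as control; 48 h at 37 °C. MTT 5 mg/mL in PBS added for 4 h, formazan dissolved in 10% SDS/0.01 N HCl, A490 read; DMSO wells = 100% viable. Mean ± SD, n = 6.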

Series [3] has as its system HepG2. The series can be described thus: Hypolipidemic activity against oleic acid-induced lipid accumulation in human HepG2 cell model assessed as decrease in triglycerides level at 10 uM measured after 24 hrs. The series is classed as functional. Set-up: scale not given: the % may be the effect or the level left. In a few lines: (§2)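 HepG2 in 12-well plates at 2 × 10⁵ cells/well, 37 °C; after 24 h, co-treated 24 h with 100 μmol/L oleic acid plus compound (DMSO vehicle) or Simvastatin 10 μM. Cells rinsed twice in PBS, lysed on ice 20 min, and triglyceride and total cholesterol contents measured. OA-only cells served as reference. Mean ± SD, n = 4.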

The test system of series [4] is HepG2. The series can be described thus: Hypolipidemic activity against oleic acid-induced lipid accumulation in human HepG2 cell model assessed as decrease in total cholestrol level at 10 uM measured after 24 hrs. It counts as functional. More on the design: scale not given: the % may be the effect or the level left. In outline: as §2
Series [5] concerns HepG2. The series can be described thus: Cytotoxicity against human HepG2 cells assessed as reduction in cell viability at 400 uM incubated for 48 hrs by MTT assay. The series is classed as cell-based. Particulars: hepg2, 48 h. In a few lines: as §1
(Formazan colour is commonly taken as a measure of viable cells.)

In series [6] the test system is HepG2. In words: Hypolipidemic activity in human HepG2 cells assessed as inhibition of oleic acid-induced triglyceride accumulation at 10 uM after 24 hrs. The series is classed as functional, cell-based. In outline:
as §2

For series [7], the system named is HepG2. In words: Hypolipidemic activity against oleic acid-induced lipid accumulation in human HepG2 cell model assessed as decrease in triglycerides level at 20 uM measured after 24 hrs. The series is classed as functional. Set-up: scale not given: the % may be the effect or the level left. In a few lines: as §2
Series [8] concerns HepG2. The series can be described thus: Hypolipidemic activity against oleic acid-induced lipid accumulation in human HepG2 cell model assessed as decrease in total cholestrol level at 20 uM measured after 24 hrs. More on the design: scale not given: the % may be the effect or the level left. It counts as functional. In outline: as §2
For series [9], the system named is HepG2. In words: Hypolipidemic activity against oleic acid-induced lipid accumulation in human HepG2 cell model assessed as decrease in total cholestrol level at 5 uM measured after 24 hrs. The series is classed as functional. More on the design: scale not given: the % may be the effect or the level left. In a few lines:
as §2

For series [10], the system named is HepG2. In words: Hypolipidemic activity in human HepG2 cells assessed as reduction in OA-induced lipid accumulation incubated for 1 hrs by Oil Red O staining based assay. The series is classed as functional, cell-based. Particulars: time 24.0 hrs, in the assay text read “24 hrs” for “1 hrs”. In outline: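 Oil red O: HepG2 fixed in 10% neutral formalin 1 h at room temperature, PBS-washed, stained 1 h with 0.5% oil red O in 60% isopropanol, water-washed and imaged (40×). For quantification, stained lipid droplets (30 min) washed with 70% ethanol and absorbance read at 358 nm.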

In the case of `CC(=O)O[C@@H](c1ccccc1)c1cc(OCCO)c(C(=O)N(C)C)cn1`, the outcome with HepG2 [1] was inactive.

In the case of `CC(=O)O[C@@H](c1ccccc1)c1cc(=O)c(C(N)=O)cn1CCN1CCCC1`, the result in the series with HepG2 [1] was Active.

In the case of `NC(=O)c1cnc(Cc2ccccc2)cc1OCCO`, the outcome in the series with HepG2 [1] was Active. Besides, the Activity entry in the series on HepG2 [2] is “Non-Toxic”.

Take `CC(=O)O[C@H](c1ccccc1)c1cc(OCCO)c(C(N)=O)cn1`: the outcome in the series with HepG2 [1] was inactive.

As to `CC(C)CC(=O)O[C@@H](c1ccccc1)c1cc(=O)c(C(N)=O)cn1CCO`, the result in the series with HepG2 [1] was inactive.

Take `CC(=O)O[C@@H](c1ccccc1)c1cc(OCCN2CCCC2)c(C(N)=O)cn1`: in the series with HepG2 [1], the result was Active.

Consider `CC(=O)O[C@@H](c1ccccc1)c1cc(=O)c(C(N)=O)cn1CCN1CCCCC1`, for which the result in the series on HepG2 [1] was Active.

In the case of `CC(=O)O[C@@H](c1ccccc1)c1cc(OCc2cc(C(F)(F)F)cc(C(F)(F)F)c2)c(C(N)=O)cn1`, the result in the series with HepG2 [1] was inactive.

Turning to `CCC(C)(C)C(=O)O[C@H]1C[C@@H](C)C=C2C=C[C@H](C)[C@H](CC[C@@H]3C[C@@H](O)CC(=O)O3)[C@H]21` [SIMVASTATIN], the Activity with HepG2 [3] came out at 29.1%; in the series on HepG2 [4], 12.1%.

For the compound `NC(=O)c1cnc([C@@H](O)c2ccccc2)cc1OCCO`, in the series with HepG2 [1], the outcome was inactive.

`CC(=O)O[C@@H](c1ccccc1)c1cc(OCCO)c(C(N)=O)cn1`: the result in the series with HepG2 [1] and in the series on HepG2 [6] was Active. Moreover, the Activity entry in the series with HepG2 [5] is on record as “Non-Toxic”.

As for `COCCOc1cc([C@@H](OC(C)=O)c2ccccc2)ncc1C(N)=O`, the result in the series on HepG2 [1] was inactive.

`CC(=O)O[C@@H](c1ccccc1)c1cc(=O)c(C(N)=O)cn1Cc1ccccc1`: in the series with HepG2 [1], the result was inactive.

As for `CC(C)CC(=O)O[C@@H](c1ccccc1)c1cc(OCCO)c(C(N)=O)cn1`, the outcome with HepG2 [1] was inactive.

With `CC(=O)O[C@@H](c1ccccc1)c1cc(=O)c(C(N)=O)cn1Cc1cc(C(F)(F)F)cc(C(F)(F)F)c1`, the outcome with HepG2 [1] was inactive.

Turning to `CC(=O)O[C@@H](c1ccccc1)c1cc(=O)c(C(N)=O)cn1CCN(C)C`, the outcome in the series on HepG2 [1] was Active. In the series on HepG2 [2], the Activity entry is listed as “Non-Toxic”.

On to `CC(=O)O[C@@H](c1ccccc1)c1cc(=O)c(C(=O)NC(=O)CC(C)C)cn1CCO`, for which the outcome in the series on HepG2 [1] was Active.

Take `NC(=O)c1cn(CCO)c(-c2ccccc2)cc1=O`: the result in the series with HepG2 [1] was Active. In the series on HepG2 [2], the Activity entry is “Non-Toxic”.

As for `CC(=O)O[C@@H](c1ccccc1)c1cc(OCc2ccccc2)c(C(N)=O)cn1`, in the series with HepG2 [1], the outcome was inactive.

On to `COCCn1cc(C(N)=O)c(=O)cc1[C@@H](OC(C)=O)c1ccccc1`, for which, in the series with HepG2 [1], the outcome was inactive.

Consider `CC(=O)O[C@@H](c1ccccc1)c1cc(OCCN2CCSCC2)c(C(N)=O)cn1`, for which the outcome in the series with HepG2 [1] and with HepG2 [6] was Active. Also, the Activity result with HepG2 [2] is “Non-Toxic”; in the series on HepG2 [5], “Non-Toxic”; in the series with HepG2 [7], 30.2%; in the series on HepG2 [8], 14.8%; with HepG2 [9], 12.8%; with HepG2 [10] it was “Dose-Dependent Effect”.

As to `CCOC(=O)COc1cc([C@@H](OC(C)=O)c2ccccc2)ncc1C(N)=O`, the result in the series on HepG2 [1] and in the series with HepG2 [6] was Active. For the same compound, the Activity entry with HepG2 [2] and in the series with HepG2 [5] was “Non-Toxic” each time.

As for `COc1ccc(Cn2cc(C(N)=O)c(=O)cc2[C@@H](OC(C)=O)c2ccccc2)cc1`, the result in the series with HepG2 [1] was inactive.

Turning to `CC(=O)O[C@@H](c1ccccc1)c1cc(OCCN(C)C)c(C(N)=O)cn1`, the result in the series on HepG2 [1] was Active. The Activity entry in the series on HepG2 [2] is given as “Non-Toxic”.

As for `CC(=O)O[C@@H](c1ccccc1)c1cc(OCCN2CCOCC2)c(C(N)=O)cn1`, in the series with HepG2 [1], the outcome was Active. Besides, in the series with HepG2 [2], the Activity entry was “Non-Toxic”.
